Assay results from ChEMBL document CHEMBL1135065, “2-(anilinomethyl)imidazolines as alpha1A adrenergic receptor agonists: 2'-heteroaryl and 2'-oxime ether series” (Bioorg Med Chem Lett, 2002).
One block for each molecule: values may come before it.

Key:
[1] = target: T1, Alpha-1D adrenergic receptor (Homo sapiens, UniProt P25100); experiment: In vitro activation of human alpha-1D receptor expressed in rat-1 fibroblasts via calcium using mobilization through the Gq coupled PLC pathway as functional assay
T1 sequence (P25100 whole entry): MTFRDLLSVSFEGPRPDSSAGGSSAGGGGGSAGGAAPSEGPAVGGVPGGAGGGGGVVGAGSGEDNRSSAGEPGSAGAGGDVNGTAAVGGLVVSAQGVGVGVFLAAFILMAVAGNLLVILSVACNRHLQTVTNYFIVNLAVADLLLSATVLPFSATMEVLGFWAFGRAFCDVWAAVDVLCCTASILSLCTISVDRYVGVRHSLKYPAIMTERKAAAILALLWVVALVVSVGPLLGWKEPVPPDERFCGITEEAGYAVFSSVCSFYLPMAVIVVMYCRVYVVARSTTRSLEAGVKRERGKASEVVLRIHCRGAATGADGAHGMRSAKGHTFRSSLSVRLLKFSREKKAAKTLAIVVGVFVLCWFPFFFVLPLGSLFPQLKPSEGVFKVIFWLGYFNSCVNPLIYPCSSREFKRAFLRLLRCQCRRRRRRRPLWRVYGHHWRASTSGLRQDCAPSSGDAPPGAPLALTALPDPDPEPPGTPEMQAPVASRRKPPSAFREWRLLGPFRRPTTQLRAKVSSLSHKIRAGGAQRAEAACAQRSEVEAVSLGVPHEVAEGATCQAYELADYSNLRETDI
Method in brief: (§1)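 Calcium mobilization via Gq/PLC was read by FLIPR with Calcium Green fluorescent dye. Eleven-point concentration–response curves, top concentration typically 5 µM, expressed as percent of the 40 µM phenylephrine response. Values are pEC50 and % maximal response, mean of at least two experiments.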

[2] = target: T2, Alpha-1A adrenergic receptor (Homo sapiens, UniProt P35348); experiment: In vitro activation of human alpha-1A receptor expressed in rat-1 fibroblasts via calcium mobilization through the Gq coupled PLC pathway as functional assay; method in brief: as §1
T2 sequence (P35348 whole entry): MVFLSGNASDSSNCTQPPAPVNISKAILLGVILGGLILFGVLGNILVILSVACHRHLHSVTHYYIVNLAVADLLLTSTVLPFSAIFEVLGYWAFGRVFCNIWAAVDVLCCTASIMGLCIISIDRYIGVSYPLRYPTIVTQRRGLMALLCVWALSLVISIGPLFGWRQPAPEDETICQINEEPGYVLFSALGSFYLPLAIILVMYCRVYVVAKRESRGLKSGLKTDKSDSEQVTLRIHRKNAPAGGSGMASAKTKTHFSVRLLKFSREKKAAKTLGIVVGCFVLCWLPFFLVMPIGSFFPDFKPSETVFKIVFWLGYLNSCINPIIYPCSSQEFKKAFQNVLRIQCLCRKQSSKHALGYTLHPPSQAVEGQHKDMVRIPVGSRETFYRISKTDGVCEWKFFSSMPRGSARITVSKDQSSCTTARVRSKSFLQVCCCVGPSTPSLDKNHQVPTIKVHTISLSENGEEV

[3] = target: T3, Alpha-1B adrenergic receptor (Homo sapiens, UniProt P35368); experiment: In vitro activation of human Alpha-1B receptor expressed in rat-1 fibroblasts via calcium mobilization through the Gq coupled PLC pathway as functional assay
T3 sequence (P35368 whole entry): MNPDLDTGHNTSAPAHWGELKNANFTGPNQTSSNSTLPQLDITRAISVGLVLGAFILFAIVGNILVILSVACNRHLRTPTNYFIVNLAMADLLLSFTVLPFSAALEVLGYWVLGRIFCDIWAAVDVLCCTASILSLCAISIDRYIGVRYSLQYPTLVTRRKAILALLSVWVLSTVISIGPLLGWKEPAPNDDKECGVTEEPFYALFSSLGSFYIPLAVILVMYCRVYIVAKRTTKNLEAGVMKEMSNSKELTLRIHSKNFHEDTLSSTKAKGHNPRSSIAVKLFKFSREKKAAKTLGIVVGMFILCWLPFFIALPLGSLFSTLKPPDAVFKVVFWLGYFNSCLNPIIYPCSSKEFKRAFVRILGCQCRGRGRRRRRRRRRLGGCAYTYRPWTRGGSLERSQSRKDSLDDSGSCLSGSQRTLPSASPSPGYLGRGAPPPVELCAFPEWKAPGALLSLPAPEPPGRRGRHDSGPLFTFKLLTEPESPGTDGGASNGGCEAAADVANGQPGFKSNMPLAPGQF

[4] = target: T3, Alpha-1B adrenergic receptor; experiment: In vitro binding affinity against human Alpha-1B adrenergic receptor expressed in rat-1 fibroblasts
Method in brief: (§2)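 Radioligand binding on membranes from Rat-1 fibroblasts expressing human α1A, α1B or α1D adrenoceptor. Affinity reported as pIC50, mean of at least two experiments.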

[5] = target: T1, Alpha-1D adrenergic receptor; experiment: In vitro binding affinity against human Alpha-1D adrenergic receptor expressed in rat-1 fibroblasts; method in brief: as §2
[6] = target: T2, Alpha-1A adrenergic receptor; experiment: In vitro binding affinity against human Alpha-1A adrenergic receptor expressed in rat-1 fibroblasts cells; type: cell-based, Fibroblast; method in brief: as §2
[7] = target: T4, Alpha-1A adrenergic receptor (Homo sapiens) (UniProt P35348); experiment: In vitro human alpha-1A receptor activation determined via calcium mobilization through the Gq coupled PLC pathway in rat-1 fibroblasts as percent maximum of phenylephrine response; type: functional
T4 sequence (whole entry): T2 sequence (P35348 whole entry)
Method in brief: as §1, with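 “Human α1A (clone #137–12) or α1D (clone #16–7) adrenoceptor stably expressed in Rat-1 fibroblasts. Calcium mobilization” for “Calcium mobilization”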

Compound: c1ccc(-c2cnccn2)c(NCC2=NCCN2)c1
EC50 [1]: 182 nM
EC50 [2]: 4.57 nM
EC50 [3]: 339 nM

Compound: c1ccc(-c2ncco2)c(NCC2=NCCN2)c1
EC50 [1]: 5.01 nM
IC50 [4]: 447 nM
IC50 [5]: 40.7 nM
EC50 [2]: 0.661 nM
IC50 [6]: 45.7 nM
EC50 [3]: 1.62 nM

Compound: CC/C(=N\OC)c1ccccc1NCC1=NCCN1
EC50 [1]: > 100000 nM
EC50 [2]: 3.31 nM
Max [7]: 112%
EC50 [3]: > 100000 nM

Compound: c1csc(-c2ccccc2NCC2=NCCN2)c1
EC50 [1]: 18.2 nM
EC50 [2]: 2.24 nM
EC50 [3]: 5.75 nM

Compound: CO/N=C(\C)c1ccccc1NCC1=NCCN1
EC50 [1]: > 5010 nM
EC50 [2]: 20.9 nM
Max [7]: 92%
EC50 [3]: > 5010 nM

Compound: c1ccc(-c2cnco2)c(NCC2=NCCN2)c1
EC50 [1]: > 5010 nM
IC50 [4]: 229 nM
IC50 [5]: 295 nM
EC50 [2]: 17.4 nM
IC50 [6]: 457 nM
EC50 [3]: > 5010 nM

Compound: CC/C(=N/OC)c1ccccc1NCC1=NCCN1
EC50 [1]: > 5010 nM
EC50 [2]: 87.1 nM
Max [7]: 141%
EC50 [3]: > 5010 nM

Compound: FC(F)(F)c1cccnc1-c1ccccc1NCC1=NCCN1
EC50 [1]: > 100000 nM
EC50 [2]: 676 nM
EC50 [3]: > 100000 nM

Compound: CO/N=C/c1ccccc1NCC1=NCCN1
EC50 [1]: > 5010 nM
IC50 [4]: 162 nM
IC50 [5]: 42.7 nM
EC50 [2]: 51.3 nM
IC50 [6]: 282 nM
Max [7]: 94%
EC50 [3]: > 5010 nM

Compound: c1coc(-c2ccccc2NCC2=NCCN2)c1
EC50 [1]: 16.2 nM
EC50 [2]: 0.468 nM
EC50 [3]: 6.31 nM

Compound: Cc1cccnc1-c1ccccc1NCC1=NCCN1
EC50 [1]: > 100000 nM
EC50 [2]: 24.5 nM
EC50 [3]: > 100000 nM

Compound: c1cnc(-c2ccccc2NCC2=NCCN2)nc1
EC50 [1]: 81.3 nM
IC50 [4]: 2190 nM
IC50 [5]: 417 nM
EC50 [2]: 10 nM
IC50 [6]: 191 nM
EC50 [3]: 77.6 nM

Compound: Cc1ccc(-c2ccccc2NCC2=NCCN2)o1
EC50 [1]: > 2000 nM
EC50 [2]: 2.69 nM
EC50 [3]: 46.8 nM

Compound: c1ccc(-c2ccno2)c(NCC2=NCCN2)c1
EC50 [1]: 2.88 nM
IC50 [4]: 132 nM
IC50 [5]: 38 nM
EC50 [2]: 0.794 nM
IC50 [6]: 35.5 nM
EC50 [3]: 3.72 nM

Compound: CCO/N=C(\C)c1ccccc1NCC1=NCCN1
EC50 [1]: > 5010 nM
EC50 [2]: 52.5 nM
Max [7]: 102%
EC50 [3]: > 5010 nM

Compound: c1ccc(-c2ccccc2NCC2=NCCN2)nc1
EC50 [1]: 41.7 nM
IC50 [4]: 589 nM
IC50 [5]: 117 nM
EC50 [2]: 6.76 nM
IC50 [6]: 81.3 nM
EC50 [3]: 30.2 nM

Compound: c1ccc(-c2cnoc2)c(NCC2=NCCN2)c1
EC50 [1]: > 100000 nM
EC50 [2]: 45.7 nM
EC50 [3]: > 100000 nM

Second part, the molecule after the results:

EC50 [1]: > 100000 nM
EC50 [2]: 36.3 nM
EC50 [3]: > 100000 nM
Compound: Cc1ccc(-c2ccccc2NCC2=NCCN2)s1

EC50 [1]: > 5010 nM
EC50 [2]: 110 nM
EC50 [3]: > 5010 nM
Compound: Cc1ncc(-c2ccccc2NCC2=NCCN2)o1

EC50 [1]: > 100000 nM
EC50 [2]: 38.9 nM
EC50 [3]: 95.5 nM
Compound: Cc1cc(-c2ccccc2NCC2=NCCN2)on1

EC50 [1]: > 5010 nM
EC50 [2]: 724 nM
EC50 [3]: 676 nM
Compound: Cc1nc(-c2ccccc2NCC2=NCCN2)no1

EC50 [1]: > 5010 nM
EC50 [2]: 4.47 nM
EC50 [3]: 69.2 nM
Compound: Cc1nc(-c2ccccc2NCC2=NCCN2)cs1

EC50 [1]: 28.8 nM
EC50 [2]: 42.7 nM
EC50 [3]: > 5010 nM
Compound: Nc1nccc(-c2ccccc2NCC2=NCCN2)n1

EC50 [1]: 49 nM
EC50 [2]: 0.851 nM
EC50 [3]: 112 nM
Compound: Cc1ccsc1-c1ccccc1NCC1=NCCN1

EC50 [1]: > 5010 nM
EC50 [2]: 661 nM
EC50 [3]: > 5010 nM
Compound: Cc1noc(-c2ccccc2NCC2=NCCN2)n1

EC50 [1]: > 100000 nM
IC50 [4]: 324 nM
IC50 [5]: 347 nM
EC50 [2]: 15.1 nM
IC50 [6]: 191 nM
EC50 [3]: > 100000 nM
Compound: Cc1ncoc1-c1ccccc1NCC1=NCCN1

EC50 [1]: > 5010 nM
EC50 [2]: 324 nM
EC50 [3]: > 5010 nM
Compound: Cc1nc(-c2ccccc2NCC2=NCCN2)co1
